One series deals with HEK293 cells. Description: cell penetration by confocal fluorescence microscopy. It is filed as cell-based. Particulars: FAM-labeled peptides, membrane stain R18. In a few lines:
(§1)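 FAM-labelled octa-Adp derivatives (side chains as free carboxylic acids, esters or amides) were purified by preparative HPLC. Unless stated otherwise, TFA counter-ions were removed with OH-form anion-exchange resin before use.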

A further series deals with MCF-7 cells. The description is as above. Format: cell-based. The note with it: FAM-labeled peptides, membrane stain R18. In a few lines: as §1
Another series has as its system Caco2-cells. The note with it: degraded cyanophycin dipeptides; cited from earlier work.
The test system of a further series is Plasmodium berghei. Description: parasitaemia reduction after intravenous tail-vein injection to infected mice. Format: in vivo. The note with it: P. berghei-infected mice. In a few lines: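 Single intravenous injection into the tail vein of mice, either uninfected or infected with Plasmodium berghei. Test compound was given in 0.9% NaCl at 0.01 ml/g body weight, with doses in μmol/kg. Oligo-arginine TFA salts were treated with Amberlyst A-26 (OH form) resin to remove TFA. Doses refer to the free peptide unless a TFA salt is stated. Read-outs were acute signs (death and its timing, heart rate, ataxia) and parasitaemia reduction in infected mice.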

The values that follow come from paper PMC6426238 (Helvetica chimica acta, 2018).

Regarding FAM-(Adp(NMe2))8-NH2 [Compound 9], the “cell permeability (CFM)” value with HEK293 cells and with MCF-7 cells was “mediocre to high cell permeability” each time.

For `NCCCC[C@H](NC(=O)C[C@H](N)C(=O)O)C(=O)O` [β-Asp-Lys], the “absorption by Caco2-cells” value with Caco2-cells is on record as “absorbed”.

For the compound `N=C(N)NCCC[C@H](NC(=O)CC(N)C(=O)O)C(=O)O` (stereo partly drawn) [H-Adp-OH, H-βAsp-αArg-OH], the “absorption by Caco2-cells” value in the series on Caco2-cells is “absorbed”.

Turning to `O=CN(O)CCCP(=O)(O)O` [Na-fosmidomycin, fosmidomycin], the Parasitaemia reduction entry with Plasmodium berghei (i.v. dose 1.5·10^4 μmol/kg) is reported as “No parasitaemia reduction (Parasitaemia reductions < 20% must be considered non-significant in this investigation: ‘no parasitaemia reduction’)”; with Plasmodium berghei (i.v. dose 1.5·10^6 μmol/kg), 95% Parasitaemia reduction; with Plasmodium berghei (i.v. dose 5·10^3 μmol/kg), “No parasitaemia reduction (Parasitaemia reductions < 20% must be considered non-significant in this investigation: ‘no parasitaemia reduction’)”; in the series on Plasmodium berghei (i.v. dose 5·10^5 μmol/kg), 72% Parasitaemia reduction.

For FAM-(Adp(OMe))8-NH2 [Compound 8], the “cell permeability (CFM)” value in the series with HEK293 cells and in the series on MCF-7 cells was “mediocre to high cell permeability” in each case.

As for FAM-Adp8-NH2 [Compound 7], the “cell permeability (CFM)” value in the series with HEK293 cells and in the series on MCF-7 cells was “does not enter the cells at all” throughout.
